Test [1] has as its target T1, Gonadotropin-releasing hormone receptor (Rattus norvegicus) (UniProt P30969).
T1 sequence (whole entry): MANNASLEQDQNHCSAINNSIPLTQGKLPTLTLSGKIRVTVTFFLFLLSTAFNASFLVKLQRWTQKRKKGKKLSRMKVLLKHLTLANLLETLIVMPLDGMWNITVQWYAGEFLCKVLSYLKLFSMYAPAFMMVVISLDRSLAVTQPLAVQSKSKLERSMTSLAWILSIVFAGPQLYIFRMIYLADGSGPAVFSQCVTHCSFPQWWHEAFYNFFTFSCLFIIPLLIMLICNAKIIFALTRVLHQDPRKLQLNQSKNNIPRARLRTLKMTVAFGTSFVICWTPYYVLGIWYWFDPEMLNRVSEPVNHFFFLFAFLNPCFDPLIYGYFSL
Nature of the test: Antagonist activity at LH-RH receptor in Sprague-Dawley rat pituitary gland assessed as change in LH-RH-induced luteinizing hormone release at 10 ug/ml preincubated for 2 hrs followed by LH-RH addition at 5th and 6th hr 5 mins post drug addition and measured every hour for 4 hrs by RIA. In short, it runs like this:
(§1)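 Two pituitaries from 20-day-old female rats were incubated in 1 mL lactated Ringer's at 37 °C with shaking for 6 h, with medium replaced hourly. Analogue was added in hours 3–6. LH-RH at 0.3 ng/mL was added in hours 5–6, 5 min after the analogue. LH and FSH were measured by RIA against the LER-1240-2 or FSH standard and reported as Δ ng/mL ± SEM with p values.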

Test [2] has as its target T1, Gonadotropin-releasing hormone receptor (Rattus norvegicus). Nature of the test: Antagonist activity at LH-RH receptor in Sprague-Dawley rat pituitary gland assessed as change in LH-RH-induced luteinizing hormone release at 100 ug/ml preincubated for 2 hrs followed by LH-RH addition at 5th and 6th hr 5 mins post drug addition and measured every hour for 4 hrs by RIA. In short, it runs like this:
as §1

The target is the same in test [3]. Nature of the test: Agonist activity at LH-RH receptor in Sprague-Dawley rat pituitary gland assessed as change in luteinizing hormone release at 100 ug/ml incubated for 4 hrs measured every hour for 4 hrs by RIA. In short, it runs like this: (§2)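 Two pituitaries from 20-day-old female rats per beaker, in 1 mL lactated Ringer's at 37 °C with shaking, 6 h total. Medium was replaced hourly. After two preincubation hours the analogue was present alone in hours 3–6 (peptide in µg/mL of medium). LH and FSH were measured by RIA as ng of LH-LER-1240-2 or FSH standard, given as Δ ± SEM with p values.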

Test [4] shares this target. Nature of the test: Antagonist activity at LH-RH receptor in Sprague-Dawley rat pituitary gland assessed as change in LH-RH-induced luteinizing hormone release at 1 ug/ml preincubated for 2 hrs followed by LH-RH addition at 5th and 6th hr 5 mins post drug addition and measured every hour for 4 hrs by RIA. A digest of the protocol:
as §1

Test [5] has the same target. Nature of the test: Antagonist activity at LH-RH receptor in Sprague-Dawley rat pituitary gland assessed as change in LH-RH-induced follicle-stimulating hormone release at 10 ug/ml preincubated for 2 hrs followed by LH-RH addition at 5th and 6th hr 5 mins post drug addition and measured every hour for 4 hrs by RIA. In short, it runs like this: as §1
The target is the same in test [6]. Nature of the test: Antagonist activity at LH-RH receptor in Sprague-Dawley rat pituitary gland assessed as change in LH-RH-induced follicle-stimulating hormone release at 100 ug/ml preincubated for 2 hrs followed by LH-RH addition at 5th and 6th hr 5 mins post drug addition and measured every hour for 4 hrs by RIA. In short, it runs like this:
as §1

Test [7] has the same target. Nature of the test: Agonist activity at LH-RH receptor in Sprague-Dawley rat pituitary gland assessed as change in follicle-stimulating hormone release at 100 ug/ml incubated for 4 hrs measured every hour for 4 hrs by RIA. A digest of the protocol: as §2
The target is the same in test [8]. Nature of the test: Antagonist activity at LH-RH receptor in Sprague-Dawley rat pituitary gland assessed as change in LH-RH-induced follicle-stimulating hormone release at 1 ug/ml preincubated for 2 hrs followed by LH-RH addition at 5th and 6th hr 5 mins post drug addition and measured every hour for 4 hrs by RIA. A digest of the protocol:
as §1

These results are taken from ChEMBL document CHEMBL3272172, “Inhibition of the activity of the luteinizing hormone-releasing hormone (LH-RH) by analogues with variations at positions 2, 3, and 6 and the carboxyl terminus” (J Med Chem, 1977).

Square brackets hold non-standard residues; d marks the D form. Peptide text beside a SMILES is read from it. pGlu = O=C1CC[C@@H](C(=O)O)N1

`CCNC(=O)[C@@H]1CCCN1C(=O)[C@H](CCCNC(=N)N)NC(=O)[C@H](CC(C)C)NC(=O)[C@@H](C)NC(=O)[C@H](Cc1ccc(O)cc1)NC(=O)[C@H](CO)NC(=O)[C@H](C)NC(=O)[C@H](CC)NC(=O)[C@@H]1CCC(=O)N1`: the Activity in test [1] was 56 ng/mL; in test [2], 62 ng/mL; in test [3], -3 ng/mL; in test [4], 157 ng/mL; in test [5], 2970 ng/mL; in test [6], 1780 ng/mL. Also, the Activity in test [7] was determined as 184 ng/mL; in test [8], 2610 ng/mL.
Consider `CC(C)C[C@H](NC(=O)CNC(=O)[C@H](Cc1ccc(O)cc1)NC(=O)[C@H](CO)NC(=O)[C@H](CC(C)C)NC(=O)[C@@H](NC(=O)[C@@H]1CCC(=O)N1)[C@@H](C)O)C(=O)N[C@@H](CCCNC(=N)N)C(=O)N1CCC[C@H]1C(=O)NCC(N)=O` ([pGlu]TLSYGLRPG-NH2), for which the Activity stood at 180 ng/mL in test [1]; 180 ng/mL in test [2]; 14 ng/mL in test [3]; 3080 ng/mL in test [5]; 3230 ng/mL in test [6]; 699 ng/mL in test [7].
In the case of `CCNC(=O)[C@@H]1CCCN1C(=O)[C@H](CCCNC(=N)N)NC(=O)[C@H](CC(C)C)NC(=O)[C@@H](C)NC(=O)[C@H](Cc1ccc(O)cc1)NC(=O)[C@H](CO)NC(=O)[C@H](C)NC(=O)[C@@H](NC(=O)[C@@H]1CCC(=O)N1)[C@@H](C)CC`, the Activity in test [2] was determined as 49 ng/mL; in test [3], 42 ng/mL; in test [6] it was 1910 ng/mL; in test [7] it was 1020 ng/mL.
Take `CC(C)C[C@H](NC(=O)CNC(=O)[C@H](Cc1ccc(O)cc1)NC(=O)[C@H](CO)NC(=O)[C@H](CC(N)=O)NC(=O)[C@H](CC(C)C)NC(=O)[C@@H]1CCC(=O)N1)C(=O)N[C@@H](CCCNC(=N)N)C(=O)N1CCC[C@H]1C(=O)NCC(N)=O` ([pGlu]LNSYGLRPG-NH2): the Activity in test [2] was 185 ng/mL; in test [3], 18 ng/mL; in test [6] it was 2300 ng/mL; in test [7], -1270 ng/mL.
On to `CC(C)C[C@H](NC(=O)[C@@H]1CCC(=O)N1)C(=O)N[C@@H](C)C(=O)N[C@@H](CO)C(=O)N[C@@H](Cc1ccc(O)cc1)C(=O)N[C@H](C)C(=O)N[C@@H](CC(C)C)C(=O)N[C@@H](CCCNC(=N)N)C(=O)N1CCC[C@H]1C(=O)NCC(N)=O`, for which the Activity came to 149 ng/mL in test [1]; 115 ng/mL in test [2]; 13 ng/mL in test [3]; 230 ng/mL in test [4]; 8150 ng/mL in test [5]; 5850 ng/mL in test [6]. The Activity in test [7] is -351 ng/mL; in test [8], 7020 ng/mL.
With `CC(C)C[C@H](NC(=O)CNC(=O)[C@H](Cc1ccc(O)cc1)NC(=O)[C@H](CO)NC(=O)[C@H](CO)NC(=O)[C@H](CC(C)C)NC(=O)[C@@H]1CCC(=O)N1)C(=O)N[C@@H](CCCNC(=N)N)C(=O)N1CCC[C@H]1C(=O)NCC(N)=O` ([pGlu]LSSYGLRPG-NH2), the Activity in test [1] was 88 ng/mL; in test [2], 90 ng/mL; in test [3], -7 ng/mL; in test [5], 6540 ng/mL; in test [7], -367 ng/mL.
